# Assay results from different studies.
# Compare with care: the assays were run in different laboratories.
# Target: Inhibitor of nuclear factor kappa-B kinase subunit epsilon (IKBKE, Homo sapiens, UniProt Q14164)
# Effect on: enzyme activity
# Sequence (Q14164 1-716, as in one of the studies): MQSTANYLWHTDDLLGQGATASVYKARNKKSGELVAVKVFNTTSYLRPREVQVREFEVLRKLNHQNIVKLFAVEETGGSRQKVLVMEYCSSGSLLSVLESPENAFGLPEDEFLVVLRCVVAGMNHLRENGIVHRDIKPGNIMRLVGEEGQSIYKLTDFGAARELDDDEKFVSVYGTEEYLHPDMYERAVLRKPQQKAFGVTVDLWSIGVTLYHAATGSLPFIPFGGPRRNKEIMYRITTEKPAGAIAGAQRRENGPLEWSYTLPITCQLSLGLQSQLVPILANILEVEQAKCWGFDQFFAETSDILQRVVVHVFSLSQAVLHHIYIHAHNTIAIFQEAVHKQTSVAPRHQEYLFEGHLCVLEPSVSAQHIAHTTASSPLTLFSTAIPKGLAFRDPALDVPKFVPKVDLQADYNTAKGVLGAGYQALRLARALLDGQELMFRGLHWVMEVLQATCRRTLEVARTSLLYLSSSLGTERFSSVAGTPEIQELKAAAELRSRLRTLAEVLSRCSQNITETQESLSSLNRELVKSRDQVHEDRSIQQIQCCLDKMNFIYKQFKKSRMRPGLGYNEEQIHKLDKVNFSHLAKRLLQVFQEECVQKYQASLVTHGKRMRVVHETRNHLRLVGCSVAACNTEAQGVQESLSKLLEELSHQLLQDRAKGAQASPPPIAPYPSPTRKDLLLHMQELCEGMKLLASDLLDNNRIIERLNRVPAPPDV
Structure (SMILES),action,technique,tested at,remaining activity
COc1cc(Nc2cnc(C#N)c(O[C@H](C)CN(C)C)n2)ncc1-c1cnn(C)c1,inhibitor,radiometric,10 µM,84%
FC(F)c1nc2ccccc2n1-c1nc(N2CCOCC2)nc(N2CCOCC2)n1,inhibitor,,10 µM,84%
Clc1ccc(Nc2nnc(Cc3ccncc3)c3ccccc23)cc1,,,0.5 µM,95.7%
Oc1cccc(-c2nc(N3CCOCC3)c3oc4ncccc4c3n2)c1,inhibitor,,10 µM,85%
O=C(NCCCNc1nc(Nc2cccc(NC(=O)N3CCCC3)c2)ncc1C1CC1)C1CCC1,inhibitor,radiometric,1 µM,3%
O=C(Nc1cnn(-c2csc(C(=O)NC3COC3)c2)c1)Nc1ccccc1Cl,inhibitor,,5 µM,110%
COc1cc(Cl)c(C(=O)N[C@@H](CN[C@H]2CC[C@@H](N)CC2)Cc2ccc(C#N)cc2)cc1-c1ccc(CN[C@H](C)c2ccc(C)cc2)o1,inhibitor,,1 µM,89%
Cc1nn(CC(F)(F)F)cc1Nc1ncc(C2CC2)c(NCCc2c[nH]cn2)n1,inhibitor,radiometric,1 µM,95%
Cc1ccc(C(=O)Nc2ccc(CN3CCN(C)CC3)c(C(F)(F)F)c2)cc1C#Cc1cnc2cccnn12,inhibitor,,23.5 nM,99%
CC(C)(C)c1nc(-c2cccc(NS(=O)(=O)c3c(F)cccc3F)c2F)c(-c2ccnc(N)n2)s1,inhibitor,radiometric,1 µM,97%
O=c1cc(-c2cccc3c2Sc2ccccc2S3)oc(N2CCOCC2)c1,inhibitor,,0.5 µM,96.5%
NS(=O)(=O)c1ccc(CNc2ccnc(Nc3cccc(CN4CCOCC4)c3)n2)cc1,inhibitor,radiometric,1 µM,78%
CC(C)(O)[C@H]1CC[C@H](Nc2ccc3ncc(-c4cccc(C(F)(F)F)c4)n3n2)CC1,inhibitor,,1 µM,90.2%
NS(=O)(=O)c1ccc(CNc2nc(Nc3cccc(CN4CCOCC4)c3)ncc2Br)cc1,inhibitor,radiometric,1 µM,32%
CCN(CC)CCNC(=O)c1c(C)[nH]c(/C=C2\C(=O)Nc3ccc(Cl)cc32)c1C,inhibitor,,0.5 µM,29.4%
